SKKanGAS inh = inhibitors of SKKanGAS S. pyogenes growth in kanamycin (SK-promoter or general growth effect). BacTiter-Glo, 6 h. inhibition, % at 7.5 µM. 1.3% of 300,000 active;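 active = mean replicate score, as percent of positive control median, at least 50; inconclusive = mean below 50 but one replicate at or above 50; inactive = mean and every replicate below 50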;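 note: strain carries kanamycin resistance gene driven by streptokinase promoter and grows in 40 µg/ml kanamycin; loss of luminescence reflects streptokinase promoter inhibition or plain growth inhibition; 0% = median of DMSO wells and 100% = positive control at its reference dose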
ARFGAP1 inh = inhibitors of rat ARFGAP1; Q62848; Arfgap1-stimulated ARF1 GTP hydrolysis, GDP FP detection; inhibition, % at 16.5 µM; 0.26% of 360,000 active;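 active = inhibition above a per-plate limit, mean inhibition of low control wells plus 3 SD, cut at about 25% in these data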;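 note: 0% = DMSO wells with enzyme and 100% = wells lacking Arfgap1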
Target sequence (Q62848 1-136 limits assumed): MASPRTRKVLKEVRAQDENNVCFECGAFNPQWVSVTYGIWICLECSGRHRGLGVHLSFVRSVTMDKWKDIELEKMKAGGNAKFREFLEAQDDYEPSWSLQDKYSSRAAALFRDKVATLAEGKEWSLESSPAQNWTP
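Assay system: purified rat His6-Arfgap1 residues 1-136 (GAP domain); Reagent: human Δ17 ARF1 bound to GTP; Dosing: 16.5 µM single point, 1.26% DMSO; Times: GTP hydrolysis reaction 2 h at 25 °C; Signal: FP, GDP Alexa 633 tracer displaced from anti-GDP antibody, 620/688 nm; Measure: % inhibition from polarization.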
ASAP1 GAP inh = ASAP1 ArfGAP inhibition; Q9ULH1; ASAP1-stimulated ARF1 GTP hydrolysis, GDP FP detection; inhibition, % at 16.5 µM; 0.19% of 360,000 active; AID 624377; in the data active = inhibition above about 25%;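 note: 0% = vehicle with enzyme and substrate and 100% = no enzyme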
Target sequence (Q9ULH1 325-724 limits assumed): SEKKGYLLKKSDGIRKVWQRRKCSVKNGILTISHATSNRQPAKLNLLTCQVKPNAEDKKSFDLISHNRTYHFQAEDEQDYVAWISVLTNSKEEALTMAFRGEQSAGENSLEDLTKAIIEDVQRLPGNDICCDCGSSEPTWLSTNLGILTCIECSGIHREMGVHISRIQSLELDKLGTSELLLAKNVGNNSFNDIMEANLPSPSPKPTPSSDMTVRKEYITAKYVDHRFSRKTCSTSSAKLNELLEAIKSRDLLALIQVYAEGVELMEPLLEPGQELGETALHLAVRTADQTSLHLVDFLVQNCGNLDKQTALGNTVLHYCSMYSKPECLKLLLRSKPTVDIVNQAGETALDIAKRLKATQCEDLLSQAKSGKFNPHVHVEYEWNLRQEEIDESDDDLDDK
Calb FLC = affects C. albicans growth with fluconazole | C. albicans CaCi-2 (fluconazole-resistant clinical isolate) + fluconazole, Alamar Blue growth, 48 h | growth inhibition, % (no concentration beside the values) | 0.57% of 300,000 active | AID 1979;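 active = growth inhibition above about 58% in most replicates, limit read from the data, passing the limit was not always enough; inconclusive = exactly half the replicates above a set limit; inactive = most replicates below a set limit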;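 note: all wells also contain fluconazole at 8 µg/ml as a sub-toxic cotreatment; 0% = median of DMSO wells and 100% = median of geldanamycin control wells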
HGIII-sPLA2 inh = Inhibits HGIII-sPLA2 liposome hydrolysis, primary screen; 0.56% of 370,000 active; inhibition, % at 12.2 µM; QFRET BODIPY PC-A2 liposome hydrolysis, fluorescence;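 active = inhibition above mean plus 3 SD of compounds lying within the high and low control bounds, cut at about 19% in these data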;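 note: 0% = median of test compound wells and 100% = no enzyme DMSO wells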
ARFGAP1 inh conf = confirmation of rat ARFGAP1 inhibitors | ARFGAP1-stimulated ARF1 GTP hydrolysis, GDP tracer FP | inhibition, % at 16.5 µM | shares compounds with ARFGAP1 inh | 30% of 890 active;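 active = average inhibition over triplicates above the hit cutoff set in the earlier primary screen, cut at about 25% in these data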;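 note: 0% = Arfgap1 plus ARF1-GTP with DMSO and 100% = wells lacking Arfgap1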
* marks the source's active call; other numbers are inactive results. Hits are enriched below; roughly 2.3% of the tested compounds scored in any of these assays.

For O=C(COC(=O)C12CC3CC(CC(C3)C1)C2)N1CCN(S(=O)(=O)c2ccccc2)CC1 the results were SKKanGAS inh -9.7, ARFGAP1 inh 28.8*, ASAP1 GAP inh -10.0, Calb FLC -24.1, HGIII-sPLA2 inh -2.9 and ARFGAP1 inh conf 3.4.
For COC(=O)[C@@]12CCCCC3=C1N(CCC3)C(=O)[C@H]2CC(=O)NCc1ccccc1 the results were HGIII-sPLA2 inh -0.5.
For COc1ccc(Cn2ccc3ccc(-c4ccc5ccn(Cc6ccc(OC)cc6)c5c4)cc32)cc1 the results were HGIII-sPLA2 inh 6.6.
Screening NC(Cc1ccc(C(F)(F)F)cc1)c1csc(NC(=O)Nc2ccccc2Cc2ccccc2)n1 (stereo unspecified) returned ARFGAP1 inh 32.8*, ASAP1 GAP inh -5.1, HGIII-sPLA2 inh 15.8 and ARFGAP1 inh conf 10.9.
CC(C)(C)OC(=O)N1CCC[C@H]1C(=O)NCC1CCC(C(=O)O)CC1 (stereo partly specified) was read as SKKanGAS inh 0.3, ARFGAP1 inh 26.3*, ASAP1 GAP inh 5.0, Calb FLC -3.9, HGIII-sPLA2 inh -0.7 and ARFGAP1 inh conf -0.6.
For CSCCC(NC(=O)OCc1ccccc1)C(=O)NCc1cccnc1 (stereo unspecified) the results were SKKanGAS inh 6.8, ARFGAP1 inh 24.6*, ASAP1 GAP inh 3.9, Calb FLC -6.5, HGIII-sPLA2 inh 15.4 and ARFGAP1 inh conf 2.7.
`O=C(c1ccc(Cl)cc1Cl)c1ncc(C(F)(F)F)cc1Cl` gave SKKanGAS inh -10.9, ARFGAP1 inh 4.4, ASAP1 GAP inh 0.0, Calb FLC 1.6 and HGIII-sPLA2 inh 2.9.
`CN1C(=O)N(C)C2(c3ccccc3)NC(=O)NC12c1ccccc1` (stereo unspecified) gave SKKanGAS inh -6.3, ARFGAP1 inh -5.8, ASAP1 GAP inh -7.5, Calb FLC -3.8 and HGIII-sPLA2 inh 1.2.
CCn1nc(NC(=O)c2cccnc2)c2cc3ccccc3nc21 was read as SKKanGAS inh 6.4, ARFGAP1 inh 26.7*, ASAP1 GAP inh 8.6, Calb FLC 9.9, HGIII-sPLA2 inh -1.0 and ARFGAP1 inh conf 7.9.
Screening CCOC(=O)Cc1csc(NC(=O)CN2C(=O)c3ccccc3S2(=O)=O)n1 returned ARFGAP1 inh 33.0*, ASAP1 GAP inh 7.7, HGIII-sPLA2 inh -0.9 and ARFGAP1 inh conf 2.5.
Cc1ccc2nc(N(CCN(C)C)C(=O)c3ccc4c(c3)OCCO4)sc2c1 was read as SKKanGAS inh 8.5, ARFGAP1 inh 2.5, ASAP1 GAP inh -4.2, Calb FLC -4.2 and HGIII-sPLA2 inh 2.7.
`CCCc1cc(=O)[nH]c(SCC(=O)N2CCN(S(=O)(=O)c3ccc4ccccc4c3)CC2)n1` gave SKKanGAS inh 12.0, ARFGAP1 inh 24.7*, ASAP1 GAP inh 7.4, Calb FLC 0.9, HGIII-sPLA2 inh 11.1 and ARFGAP1 inh conf -2.4.
`CCC(CC)c1nnc(NC(=O)c2cccc(S(=O)(=O)N3CCOCC3)c2)s1` gave ARFGAP1 inh 28.4*, ASAP1 GAP inh -3.0, HGIII-sPLA2 inh -15.3 and ARFGAP1 inh conf -4.3.
For COc1ccc(C(=O)N/N=C/c2ccc(OC)c(COc3ccccc3)c2)cc1 the results were SKKanGAS inh 12.5, ARFGAP1 inh 10.2, ASAP1 GAP inh 19.9, Calb FLC 6.2 and HGIII-sPLA2 inh -3.9.
Screening Cc1ccc2nc(SCC(=O)Nc3cccc(Cl)c3)nc(=O)n2c1 returned SKKanGAS inh -5.5, ARFGAP1 inh 31.4*, ASAP1 GAP inh 16.9, Calb FLC 12.8, HGIII-sPLA2 inh -4.0 and ARFGAP1 inh conf 50.4*.
O=C(Nc1cc(Cl)ccc1F)C1CCCN1S(=O)(=O)c1cccc2cccnc12 (stereo unspecified) was read as HGIII-sPLA2 inh 6.1.
For COc1ccc2c(c1)C(=O)N1[C@H]3c4cc(Cl)ccc4OC[C@@H]3[C@H](c3ccccc3)[C@]1(C)C(=O)N2 the results were ARFGAP1 inh 16.9, ASAP1 GAP inh 0.0 and HGIII-sPLA2 inh -0.3.
`COc1ccc(C(=O)/C=C/c2ccc(O)cc2)c(O)c1C/C=C(\C)CCC=C(C)C` gave ARFGAP1 inh 24.9*, ASAP1 GAP inh 17.6, HGIII-sPLA2 inh -15.1 and ARFGAP1 inh conf 14.4.
CCCCCCCC(=O)NNC(=O)c1c(O)c2ccccc2[nH]c1=O was read as SKKanGAS inh 31.0, ARFGAP1 inh -3.6, ASAP1 GAP inh 0.3, Calb FLC 16.0 and HGIII-sPLA2 inh 9.7.
Screening CN1C[C@]2(C=C3CCCCC3n3c(=O)n(-c4ccccc4)c(=O)n32)N(C(=O)OCc2ccccc2)C1=NC(=O)c1ccccc1 (stereo partly specified) returned HGIII-sPLA2 inh -3.9.
Cc1ccc(OCc2nnc(SCC(=O)Nc3cccc4ccccc34)n2Cc2ccco2)cc1 was read as HGIII-sPLA2 inh -32.1.
`O=C(NC1CC2CCCC(C1)N2C(=S)Nc1ccccc1Cl)C1CC1` (stereo unspecified) gave SKKanGAS inh -7.0, ARFGAP1 inh -3.4, ASAP1 GAP inh 13.2, Calb FLC -3.7 and HGIII-sPLA2 inh 4.5.
For CCCCc1c(-c2ccc(OC)cc2)ncn1CCc1ccccc1OC the results were ARFGAP1 inh 8.2, ASAP1 GAP inh -15.3 and HGIII-sPLA2 inh 3.4.
For CCCCC(=O)NNC(=S)NC(=O)c1cccc([N+](=O)[O-])c1 the results were SKKanGAS inh -2.3, ARFGAP1 inh -6.6, ASAP1 GAP inh -2.2, Calb FLC 16.0 and HGIII-sPLA2 inh -1.5.
Screening COc1ccc(-n2nc(C(=O)NCC(=O)Nc3cccc(Cl)c3)c3ccccc3c2=O)cc1OC returned SKKanGAS inh -6.4, ARFGAP1 inh 28.3*, ASAP1 GAP inh 5.8, Calb FLC 31.6, HGIII-sPLA2 inh 10.1 and ARFGAP1 inh conf 24.9*.
CC(O)CC(C(=O)NNc1ccccc1)C(=O)NNc1ccccc1 (stereo unspecified) was read as SKKanGAS inh 1.0, ARFGAP1 inh 3.7, ASAP1 GAP inh -0.7, Calb FLC inconclusive and HGIII-sPLA2 inh -2.2.
For O=C1Cc2ccccc2C(=O)N1 the results were ARFGAP1 inh 25.5*, ASAP1 GAP inh 35.5*, HGIII-sPLA2 inh 1.0 and ARFGAP1 inh conf 28.3*.
Screening COc1ccc(Cl)cc1-c1cc(C(=O)Nc2ccc(Br)cc2)[nH]n1 returned ARFGAP1 inh 28.0*, ASAP1 GAP inh 6.4, HGIII-sPLA2 inh -9.9 and ARFGAP1 inh conf 14.7.
Screening Cc1sc2ncnc(N3CCC(C(=O)NCC(=O)Nc4ccc(F)c(F)c4)CC3)c2c1C returned SKKanGAS inh 53.2*, ARFGAP1 inh 25.4*, ASAP1 GAP inh -14.3, Calb FLC 4.2, HGIII-sPLA2 inh -33.5 and ARFGAP1 inh conf 0.8.
